According to ChEMBL document CHEMBL1155362, “Synthesis, characterization and derivatization of some novel types of mono- and bis-imidazolidineiminothiones and imidazolidineiminodithiones with antitumor, antiviral, antibacterial and antifungal activities--part I” (Eur J Med Chem, 2009):
Converted amounts (≈) assume the structure as drawn. The source made the active and inactive calls. The calls are words filed in the database; no cut-off is given here.

How the values were obtained:
[1] = Antitumor activity against mouse EAC cells assessed as inhibition of cell viability at 25 ug/ml after 2 hrs by trypan blue exclusion assay; format: functional; conditions: Ehrlich
Method in brief: (§1)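 EAC cells aspirated from ascitic fluid of inoculated mice and diluted in saline; 0.1 mL cell suspension, 0.8 mL RPMI 1640 and 0.1 mL compound (25, 50 or 100) incubated 2 h at 37 °C; non-viable cells counted by trypan blue exclusion; % non-viable = dead/total × 100.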

Bacillus subtilis [2] = experiment: Antibacterial activity against Bacillus subtilis NCIB 3610 at 5 mg/ml by agar disk diffusion assay; format: functional; conditions: Bacillus subtilis, NCIB 3610; read-out: DIZ
Human alphaherpesvirus 1 [3] = experiment: Antiviral activity against HSV1 infected african green monkey Vero cells at 10^-4 dilution of 5 mg/ml by plaque formation assay; format: functional
Method in brief: (§2)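 Compound dilutions prepared from a 5 mg/mL DMSO stock, using the maximum non-toxic dilution for Vero cells over 3 days; 0.1 mL virus (10³) mixed with 0.1 mL compound for 1 h at room temperature; mixture inoculated onto washed Vero monolayers in 12-well plates and adsorbed at 37 °C; 2× MEM/agarose overlay applied; read-out % reduction in plaque count versus untreated virus control.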

Bacillus subtilis [4] = experiment: Antibacterial activity against Bacillus subtilis NCIB 3610 at 2.5 mg/ml by agar disk diffusion assay; format: functional; conditions: Bacillus subtilis, NCIB 3610; read-out: DIZ
Bacillus subtilis [5] = experiment: Antibacterial activity against Bacillus subtilis NCIB 3610 at 1 mg/ml by agar disk diffusion assay; format: functional; conditions: Bacillus subtilis, NCIB 3610; read-out: DIZ
U-251 [6] = experiment: Cytotoxicity against human U251 cells assessed as surviving fraction after 48 hrs by SRB assay; format: functional, cell-based; conditions: Homo sapiens, U-251, 48 h; read-out: IC50
Method in brief: (§3)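 Cells seeded at 10⁴ cells/well and left 24 h to attach, then exposed to […] in triplicate wells per dose. Incubation 48 h, 37 °C, 5% CO₂. Cells fixed and stained with sulforhodamine B, excess dye removed with acetic acid, bound dye taken up in Tris EDTA and read on an ELISA reader. Surviving fraction plotted against concentration.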

Bacillus subtilis [7] = experiment: Antimicrobial activity against Bacillus subtilis NCTC 1040 by macrotube dilution assay; format: functional
MCF7 [8] = experiment: Cytotoxicity against human MCF7 cells assessed as reduction in surviving fraction at 5.0 ug/ml after 48 hrs by SRB assay; format: functional, cell-based; method in brief: as §3
Pseudomonas aeruginosa [9] = experiment: Antibacterial activity against Pseudomonas aeruginosa NCIB 9016 at 1 mg/ml by agar disk diffusion assay; format: functional; conditions: Pseudomonas aeruginosa, NCIB 9016; read-out: DIZ
HCT-116 [10] = experiment: Cytotoxicity against human HCT116 cells assessed as surviving fraction after 48 hrs by SRB assay; format: functional, cell-based; conditions: Homo sapiens, HCT-116, 48 h; read-out: IC50; method in brief: as §3
HCT-116 [11] = experiment: Cytotoxicity against human HCT116 cells assessed as reduction in surviving fraction at 2.5 ug/ml after 48 hrs by SRB assay; format: functional, cell-based
Method in brief: (§4)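 HCT116 cells seeded at 10⁴ per well and allowed to attach for 24 h; exposed to 0, 1, 2.5, 5 or 10 in triplicate for 48 h at 37 °C in 5% CO₂; fixed and stained with sulforhodamine B; bound dye recovered in Tris EDTA and read on an ELISA reader; surviving fraction plotted against concentration.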

MCF7 [12] = experiment: Cytotoxicity against human MCF7 cells assessed as surviving fraction after 48 hrs by SRB assay; format: functional, cell-based; conditions: Homo sapiens, MCF7, 48 h; read-out: IC50; method in brief: as §3
U-251 [13] = experiment: Cytotoxicity against human U251 cells assessed as reduction in surviving fraction at 5.0 ug/ml after 48 hrs by SRB assay; format: functional, cell-based; method in brief: as §3
Candida albicans [14] = experiment: Antifungal activity against Candida albicans IMRU 3669 at 2.5 mg/ml by agar disk diffusion assay; format: functional; conditions: read-out: DIZ
Method in brief: (§5)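 Fungi maintained on Czapek's Dox agar; agar well diffusion with 1 cm wells and […] of each concentration (1, 2.5, 5 mg/mL) in DMF; inhibition zone diameter measured.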

HeLa = experiment: Cytotoxicity against human HeLa cells assessed as surviving fraction after 48 hrs by SRB assay; format: functional, cell-based; conditions: Homo sapiens, HeLa, 48 h; read-out: IC50; method in brief: as §3
HCT-116 [15] = experiment: Cytotoxicity against human HCT116 cells assessed as reduction in surviving fraction at 10.0 ug/ml after 48 hrs by SRB assay; format: functional, cell-based; method in brief: as §4
[16] = Antitumor activity against mouse EAC cells assessed as inhibition of cell viability at 50 ug/ml after 2 hrs by trypan blue exclusion assay; format: functional; conditions: Ehrlich; method in brief: as §1
Pseudomonas aeruginosa [17] = experiment: Antibacterial activity against Pseudomonas aeruginosa NCIB 9016 at 5 mg/ml by agar disk diffusion assay; format: functional; conditions: Pseudomonas aeruginosa, NCIB 9016; read-out: DIZ
HepG2 = experiment: Cytotoxicity against human HepG2 cells assessed as surviving fraction after 48 hrs by SRB assay; format: functional, cell-based; conditions: hepg2; method in brief: as §3
Coxsackievirus B4 [18] = experiment: Antiviral activity against Coxsackievirus B4 infected african green monkey Vero cells at 10^-4 dilution of 5 mg/ml by plaque formation assay; format: functional, organism-based; method in brief: as §2
Aspergillus niger [19] = experiment: Antifungal activity against Aspergillus niger Ferm-BAM C-21 by macrotube dilution assay; format: functional
Method in brief: (§6)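 Macrotube twofold dilution per NCCLS/CLSI guidelines for fungi; 2 mg compound in 2.0 mL DMF, serially diluted across 14 tubes of Czapek's Dox medium, with a control tube; inoculum added to halve the concentration; 30 °C for 72 h; MIC is the lowest concentration without visible growth.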

Aspergillus niger [20] = experiment: Antifungal activity against Aspergillus niger Ferm-BAM C-21 at 1 mg/ml by agar disk diffusion assay; format: functional; conditions: read-out: DIZ; method in brief: as §5
Aspergillus niger [21] = experiment: Antifungal activity against Aspergillus niger Ferm-BAM C-21 at 5 mg/ml by agar disk diffusion assay; format: functional; conditions: read-out: DIZ; method in brief: as §5
U-251 [22] = experiment: Cytotoxicity against human U251 cells assessed as reduction in surviving fraction at 1 ug/ml after 48 hrs by SRB assay; format: functional, cell-based; method in brief: as §3
Salmonella typhi [23] = experiment: Antimicrobial activity against Salmonella typhi NCIMB 9331 by macrotube dilution assay; format: functional, Salmonella enterica subsp. enterica serovar Typhi; conditions: Salmonella enterica
HCT-116 [24] = experiment: Cytotoxicity against human HCT116 cells assessed as reduction in surviving fraction at 5.0 ug/ml after 48 hrs by SRB assay; format: functional, cell-based; method in brief: as §4
U-251 [25] = experiment: Cytotoxicity against human U251 cells assessed as reduction in surviving fraction at 10.0 ug/ml after 48 hrs by SRB assay; format: functional, cell-based; method in brief: as §3
Aspergillus niger [26] = experiment: Antifungal activity against Aspergillus niger Ferm-BAM C-21 at 2.5 mg/ml by agar disk diffusion assay; format: functional; conditions: read-out: DIZ; method in brief: as §5
[27] = Antitumor activity against mouse EAC cells assessed as inhibition of cell viability at 100 ug/ml after 2 hrs by trypan blue exclusion assay; format: functional; conditions: Ehrlich; method in brief: as §1
Candida albicans [28] = experiment: Antifungal activity against Candida albicans IMRU 3669 by macrotube dilution assay; format: functional; method in brief: as §6
MCF7 [29] = experiment: Cytotoxicity against human MCF7 cells assessed as reduction in surviving fraction at 10.0 ug/ml after 48 hrs by SRB assay; format: functional, cell-based; method in brief: as §3
Candida albicans [30] = experiment: Antifungal activity against Candida albicans IMRU 3669 at 1 mg/ml by agar disk diffusion assay; format: functional; conditions: read-out: DIZ; method in brief: as §5
MCF7 [31] = experiment: Cytotoxicity against human MCF7 cells assessed as reduction in surviving fraction at 2.5 ug/ml after 48 hrs by SRB assay; format: functional, cell-based; method in brief: as §3
Candida albicans [32] = experiment: Antifungal activity against Candida albicans IMRU 3669 at 5 mg/ml by agar disk diffusion assay; format: functional; conditions: Candida albicans, IMRU 3669; read-out: DIZ; method in brief: as §5
Klebsiella pneumoniae = experiment: Antimicrobial activity against Klebsiella pneumoniae NCIMB 9111 by macrotube dilution assay; format: functional
HCT-116 [33] = experiment: Cytotoxicity against human HCT116 cells assessed as reduction in surviving fraction at 1 ug/ml after 48 hrs by SRB assay; format: functional, cell-based; method in brief: as §4
MCF7 [34] = experiment: Cytotoxicity against human MCF7 cells assessed as reduction in surviving fraction at 1 ug/ml after 48 hrs by SRB assay; format: functional, cell-based; method in brief: as §3
Staphylococcus aureus [35] = experiment: Antimicrobial activity against Staphylococcus aureus NCTC 7447 by macrotube dilution assay; format: functional
Hepatovirus A [36] = experiment: Antiviral activity against Hepatitis A virus infected african green monkey Vero cells at 10^-4 dilution of 5 mg/ml by plaque formation assay; format: functional; method in brief: as §2
Pseudomonas aeruginosa [37] = experiment: Antibacterial activity against Pseudomonas aeruginosa NCIB 9016 at 2.5 mg/ml by agar disk diffusion assay; format: functional; conditions: Pseudomonas aeruginosa, NCIB 9016; read-out: DIZ
U-251 [38] = experiment: Cytotoxicity against human U251 cells assessed as reduction in surviving fraction at 2.5 ug/ml after 48 hrs by SRB assay; format: functional, cell-based; method in brief: as §3
Staphylococcus aureus [39] = experiment: Antibacterial activity against Staphylococcus aureus NCTC 7447 at 5 mg/ml by agar disk diffusion assay; format: functional; conditions: read-out: DIZ
Hepatovirus A [40] = experiment: Antiviral activity against HAV infected african green monkey Vero cells at 10^-3 dilution of 5 mg/ml by plaque formation assay; format: functional; method in brief: as §2
Bacillus subtilis [41] = experiment: Antibacterial activity against Bacillus subtilis NCTC 1040 at 5 mg/ml by agar disk diffusion assay; format: functional; conditions: read-out: DIZ
Coxsackievirus B4 [42] = experiment: Antiviral activity against Coxsackievirus B4 infected african green monkey Vero cells at 10^-3 dilution of 5 mg/ml by plaque formation assay; format: functional; method in brief: as §2
Human alphaherpesvirus 1 [43] = experiment: Antiviral activity against HSV1 infected african green monkey Vero cells at 10^-3 dilution of 5 mg/ml by plaque formation assay; format: functional; method in brief: as §2
Salmonella typhi [44] = experiment: Antibacterial activity against Salmonella typhi NCIMB 9331 at 5 mg/ml by agar disk diffusion assay; format: functional, Salmonella enterica subsp. enterica serovar Typhi; conditions: Salmonella enterica, read-out: DIZ
Escherichia coli = experiment: Antibacterial activity against Escherichia coli NCTC 10416 at 5 mg/ml by agar disk diffusion assay; format: functional; conditions: read-out: DIZ

N=C1C(=S)N(c2ccc(Br)cc2)C(=S)N1c1ccc(Br)cc1
inhibition at 25 µg/mL [1]: 50%
zone of inhibition at 5000 µg/mL (Bacillus subtilis [2]): 32 mm
Activity (Human alphaherpesvirus 1 [3]): 50%
zone of inhibition at 2500 µg/mL (Bacillus subtilis [4]): 25 mm
zone of inhibition at 1000 µg/mL (Bacillus subtilis [5]): 21 mm
IC50 (U-251 [6]): 1.28 µg/mL (≈ 2.81 µM)
MIC (Bacillus subtilis [7]): 3.9 µg/mL (≈ 8.57 µM)
Activity (MCF7 [8]): Active
zone of inhibition at 1000 µg/mL (Pseudomonas aeruginosa [9]): 18 mm
IC50 (HCT-116 [10]): 4.56 µg/mL (≈ 10 µM)
Activity (HCT-116 [11]): Active
IC50 (MCF7 [12]): 3.09 µg/mL (≈ 6.79 µM)
Activity (U-251 [13]): Active
zone of inhibition at 2500 µg/mL (Candida albicans [14]): 20 mm
IC50 (HeLa): 8.93 µg/mL (≈ 19.6 µM)
Activity (HCT-116 [15]): Active
inhibition at 50 µg/mL [16]: 70%
zone of inhibition at 5000 µg/mL (Pseudomonas aeruginosa [17]): 21 mm
IC50 (HepG2): Not Active
Activity (Coxsackievirus B4 [18]): inactive
MIC (Aspergillus niger [19]): 0.49 µg/mL (≈ 1.08 µM)
zone of inhibition at 1000 µg/mL (Aspergillus niger [20]): 15 mm
zone of inhibition at 5000 µg/mL (Aspergillus niger [21]): 20 mm
Activity (U-251 [22]): Active
MIC (Salmonella typhi [23]): 1.95 µg/mL (≈ 4.28 µM)
Activity (HCT-116 [24]): Active
Activity (U-251 [25]): Active
zone of inhibition at 2500 µg/mL (Aspergillus niger [26]): 18 mm
inhibition at 100 µg/mL [27]: 90%
MIC (Candida albicans [28]): 1.95 µg/mL (≈ 4.28 µM)
Activity (MCF7 [29]): Active
zone of inhibition at 1000 µg/mL (Candida albicans [30]): 18 mm
Activity (MCF7 [31]): Active
zone of inhibition at 5000 µg/mL (Candida albicans [32]): 23 mm
MIC (Klebsiella pneumoniae): 7.8 µg/mL (≈ 17.1 µM)
Activity (HCT-116 [33]): Active
Activity (MCF7 [34]): Active
MIC (Staphylococcus aureus [35]): 15.6 µg/mL (≈ 34.3 µM)
Activity (Hepatovirus A [36]): inactive
zone of inhibition at 2500 µg/mL (Pseudomonas aeruginosa [37]): 19 mm
Activity (U-251 [38]): Active

N=C1C(=S)N(c2ccc(I)cc2)C(=O)N1c1ccc2c(c1)Cc1ccccc1-2
zone of inhibition at 5000 µg/mL (Staphylococcus aureus [39]): 13.5 mm
Activity (Hepatovirus A [40]): 50%
zone of inhibition at 5000 µg/mL (Bacillus subtilis [41]): 13.5 mm
Activity (Coxsackievirus B4 [42]): 50%
zone of inhibition at 5000 µg/mL (Candida albicans [32]): 13 mm
Activity (Human alphaherpesvirus 1 [43]): 70%
zone of inhibition at 5000 µg/mL (Salmonella typhi [44]): 17 mm
zone of inhibition at 5000 µg/mL (Escherichia coli): 15 mm
